According to publication PMC8900268 (Journal of medicinal chemistry, 2021):

How the values were obtained:
BCL-2:Bim interaction = BCL-2:Bim interaction (Homo sapiens, UniProt P10415); test: Co-immunoprecipitation of Bim with BCL-2 in RS4; type: cell-based; conditions: RS4;11 cells, 12 h, immunoprecipitation with BCL-2
Summary of the method: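 RS4;11 cells were treated with test compound for 12 h, ±VHL-032. Lysis in IP buffer with protease/phosphatase inhibitors, then 15000 rpm spin. 1 mg lysate was precleared with mouse IgG and protein A/G agarose for 1 h at 4 °C. IP with 2 μg anti-BCL-2 (or IgG) overnight at 4 °C, then beads for 2 h. After three washes, immunoblotted for Bim. Inputs probed for Bim, BCL-2 and β-actin. Two independent experiments.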

NCI-H211 cells = test: Cell viability assay in NCI-H211 cells; type: cell-based; conditions: BCL-2/BCL-XL dual-dependent cells
Summary of the method: (§1)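 Cells were seeded at 50,000/well in complete medium and dosed 30 min later at nine concentrations in triplicate. Viability was read by MTS after 48 h. Percentage viability was fitted by non-linear regression.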

BCL-XL with VCB = BCL-XL with VCB (Homo sapiens, UniProt P40337+Q07817); test: AlphaLISA cell-free ternary complex formation, BCL-XL and VCB; type: biochemical
Summary of the method: (§2)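 Recombinant His-tagged BCL-2 or BCL-XL and GST-tagged VHL–elongin B–elongin C–Cul2 (VCB) were each added at 20 nM with a 4× serial dilution of test compound. Buffer: 25 mM HEPES pH 7.5, 100 mM NaCl, 0.1% BSA, 0.005% Tween 20. Incubation 30 min at room temperature, then glutathione donor beads for 15 min and anti-His acceptor beads for 45 min, both in the dark. AlphaLISA luminescence plotted against log concentration.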

NCI-H146 cells = test: Cell viability assay in NCI-H146 cells; type: cell-based; conditions: BCL-2/BCL-XL dual-dependent cells
Summary of the method: as §1

MOLT-4 cells [1] = test: Apoptosis induction in MOLT-4 cells; type: cell-based, human; conditions: caspase-3 mediated
Summary of the method: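 MOLT-4 cells were given test compound for 16 h, then immunoblotted for cleaved and full caspase-3, cleaved and full PARP, and β-actin. Separately, cells (5×10^4/well) were pretreated ±2 μM QVD for 4 h, then given 10 nM compound for 48 h. Read by immunoblot, or by Annexin-V–Alexa Fluor 647 (1:50) plus PI (10 μg/mL) staining for 30 min at room temperature in the dark, then flow cytometry.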

BCL-XL [2] = target: T1, BCL-XL (Homo sapiens, UniProt Q07817); test: BCL-XL degradation in HEK 293T cells by immunoblotting; type: cell-based
Summary of the method: (§3)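 HEK 293T cells grown in DMEM with 10% FBS and 1% penicillin–streptomycin at 37 °C, 5% CO2, then treated with test compound. Lysates made with protease/phosphatase inhibitors, run on 4–20% Tris-glycine gels and transferred to PVDF. Blocked in 5% milk/TBS-Tween. Primary antibodies overnight at 4 °C, HRP secondary, ECL detection. Cleaved PARP probed as apoptosis marker.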

BCL-2 [3] = target: BCL-2 (Homo sapiens, UniProt P10415); test: BCL-2 degradation by western blotting in MOLT-4 and RS4; type: cell-based; conditions: 16 h
[4] = target: {BCL-2:compound:VCB} ternary complexes (Homo sapiens, UniProt P10415+P40337); test: NanoBRET ternary complex formation with BCL-2 and VCB in live 293T cells; type: cell-based; conditions: 6 h
Summary of the method: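 HEK 293T cells were transfected with 1 μg HaloTag-VHL, 10 ng HiBit-BCL-2 and 10 ng LgBit. After 24 h, 2×10^4 cells/well were placed in phenol-red-free Opti-MEM with 4% FBS ± HaloTag NanoBRET 618 ligand overnight at 37 °C. Serially diluted test compound was added for 6 h, then Nano-Glo substrate. mBRET ratio calculated. Mean ± s.e.m. of two independent experiments in triplicate.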

BCL-2 with VCB = BCL-2 with VCB (Homo sapiens, UniProt P10415+P40337); test: AlphaLISA cell-free ternary complex formation, BCL-2 and VCB; type: biochemical
Summary of the method: as §2

BCL-XL [5] = target: T1, BCL-XL; test: BCL-XL degradation in MOLT-4 cells by western blotting; type: cell-based
Summary of the method: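 MOLT-4 cells were exposed to test compound for 16 h across a concentration range. Other arms: 100 nM time course; 100 nM for 16 h, then washout; and pretreatment with 10 μM VHL-032 or 1 μM MG-132 before 12 h exposure. Lysates were immunoblotted for BCL-XL and β-actin. Band densities were normalised to β-actin. Mean ± SD of three independent experiments in triplicate.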

MCL-1 = MCL-1 levels in HEK 293T cells by immunoblotting; type: cell-based
Summary of the method: as §3

BCL-XL [6] = target: T1, BCL-XL; test: BCL-XL protein levels in human platelets by western blotting; type: cell-based; conditions: 16 h treatment
Summary of the method: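 Platelets came from purchased human platelet-rich plasma in acid citrate buffer with 1 μM PGE1 and 0.2 units/mL apyrase (final). They were pelleted at 1200 g for 10 min, washed and resuspended in HEPES Tyrode's buffer with the same PGE1/apyrase. Platelets were treated with test compound for 16 h, then immunoblotted for BCL-XL.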

RS4;11 cells = test: MTS cell viability assay in RS4; type: cell-based; conditions: for activity loss (IC50 change) after pre-treatment with VHL-032: RS4;11 cells, 48 h, pre-treatment with VHL-032 (10 μM); for IC50: Homo sapiens, RS4-11, 48 h, read-out: IC50, cell-killing potency in RS4;11
BCL-2 [7] = target: BCL-2 (Homo sapiens, UniProt P10415+P40337); test: AlphaScreen displacement binding assay, BCL-2; conditions: displacement of Biotin-Bim
BCL-XL [8] = target: BCL-XL (Homo sapiens, UniProt P40337+Q07817); test: AlphaScreen displacement binding assay, BCL-XL; conditions: displacement of Biotin-Bad
MOLT-4 cells [9] = test: MTS cell viability assay in MOLT-4 cells; type: cell-based; conditions: Homo sapiens, MOLT-4, 48 h, read-out: IC50, cell-killing potency in MOLT-4
MOLT-4 cells [10] = conditions: ref 10a; cited from earlier work
human platelets = conditions: earlier study; ref 10a; cited from earlier work

Chain of BCL-2:Bim interaction (P10415 whole entry): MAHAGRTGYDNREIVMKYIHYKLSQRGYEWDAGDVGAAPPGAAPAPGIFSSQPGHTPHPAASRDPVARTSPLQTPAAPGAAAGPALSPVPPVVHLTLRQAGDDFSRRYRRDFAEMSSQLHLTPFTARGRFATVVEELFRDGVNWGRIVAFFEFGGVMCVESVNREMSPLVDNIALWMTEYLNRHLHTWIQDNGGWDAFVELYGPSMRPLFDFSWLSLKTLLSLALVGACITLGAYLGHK
Chain of {BCL-2:compound:VCB} ternary complexes (P10415 whole entry): as above
Chain of {BCL-2:compound:VCB} ternary complexes (P40337 whole entry): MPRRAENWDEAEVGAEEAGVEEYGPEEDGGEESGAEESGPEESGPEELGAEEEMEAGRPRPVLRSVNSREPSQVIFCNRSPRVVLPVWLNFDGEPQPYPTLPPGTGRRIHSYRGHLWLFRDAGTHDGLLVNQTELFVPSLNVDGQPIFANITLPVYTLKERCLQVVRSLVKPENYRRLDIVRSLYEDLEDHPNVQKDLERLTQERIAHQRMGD
Chain of {BCL-2:compound:VCB} ternary complexes (Q15370 whole entry partner): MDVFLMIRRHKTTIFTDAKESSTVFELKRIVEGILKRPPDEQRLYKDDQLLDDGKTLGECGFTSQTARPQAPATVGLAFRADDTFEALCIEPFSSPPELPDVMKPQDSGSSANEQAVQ
Chain of {BCL-2:compound:VCB} ternary complexes (Q15369 whole entry partner): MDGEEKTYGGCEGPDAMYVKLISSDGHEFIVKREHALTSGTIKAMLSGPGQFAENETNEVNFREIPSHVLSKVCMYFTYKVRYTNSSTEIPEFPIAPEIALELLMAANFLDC
T1 sequence (Q07817 whole entry): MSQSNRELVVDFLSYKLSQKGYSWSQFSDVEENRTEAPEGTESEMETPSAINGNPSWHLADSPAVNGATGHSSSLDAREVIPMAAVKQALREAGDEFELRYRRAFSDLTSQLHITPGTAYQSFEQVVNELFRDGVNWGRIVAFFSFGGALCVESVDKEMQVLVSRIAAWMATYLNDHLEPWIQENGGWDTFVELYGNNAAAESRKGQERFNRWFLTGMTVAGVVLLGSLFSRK
Chain of BCL-XL (Homo sapiens, UniProt P40337+Q07817) (Q07817 1-212 limits assumed): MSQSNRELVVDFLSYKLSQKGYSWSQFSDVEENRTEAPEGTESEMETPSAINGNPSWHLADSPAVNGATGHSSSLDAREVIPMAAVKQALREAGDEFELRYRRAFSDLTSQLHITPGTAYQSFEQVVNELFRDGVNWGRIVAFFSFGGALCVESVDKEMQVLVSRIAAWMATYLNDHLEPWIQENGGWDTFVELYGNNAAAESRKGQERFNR
Chain of BCL-XL (Homo sapiens, UniProt P40337+Q07817) (P40337 whole entry): as the sequence (P40337 whole entry) above
Chain of BCL-XL (Homo sapiens, UniProt P40337+Q07817) (Q15369 whole entry partner): as the sequence (Q15369 whole entry partner) above
Chain of BCL-XL (Homo sapiens, UniProt P40337+Q07817) (Q15370 whole entry partner): as the sequence (Q15370 whole entry partner) above
Chain of BCL-XL (Homo sapiens, UniProt P40337+Q07817) (Q13617 whole entry partner): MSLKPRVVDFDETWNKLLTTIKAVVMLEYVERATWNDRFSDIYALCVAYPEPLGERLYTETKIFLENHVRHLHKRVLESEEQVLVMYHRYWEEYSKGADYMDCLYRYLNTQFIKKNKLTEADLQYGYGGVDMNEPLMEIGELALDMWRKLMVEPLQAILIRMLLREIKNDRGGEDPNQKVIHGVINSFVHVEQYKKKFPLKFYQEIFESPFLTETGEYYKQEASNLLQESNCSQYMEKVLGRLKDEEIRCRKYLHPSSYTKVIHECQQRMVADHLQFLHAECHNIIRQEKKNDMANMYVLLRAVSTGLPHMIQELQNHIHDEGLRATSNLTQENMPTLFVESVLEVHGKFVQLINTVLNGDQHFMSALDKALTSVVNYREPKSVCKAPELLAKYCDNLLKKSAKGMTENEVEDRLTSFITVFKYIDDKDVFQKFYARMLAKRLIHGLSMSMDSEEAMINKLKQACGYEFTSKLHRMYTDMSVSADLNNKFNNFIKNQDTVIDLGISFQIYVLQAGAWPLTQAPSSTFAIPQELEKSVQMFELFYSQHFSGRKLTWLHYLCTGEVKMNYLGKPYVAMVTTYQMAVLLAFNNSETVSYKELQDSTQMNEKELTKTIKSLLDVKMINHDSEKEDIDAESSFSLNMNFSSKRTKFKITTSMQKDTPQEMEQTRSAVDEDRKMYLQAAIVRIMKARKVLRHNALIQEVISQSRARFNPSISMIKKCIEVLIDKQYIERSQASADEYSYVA
Chain of BCL-XL with VCB (Q07817 1-212 limits assumed): as the sequence (Q07817 1-212 limits assumed) above
Chain of BCL-XL with VCB (P40337 whole entry): as the sequence (P40337 whole entry) above
Chain of BCL-XL with VCB (Q15370 whole entry partner): as the sequence (Q15370 whole entry partner) above
Chain of BCL-XL with VCB (Q15369 whole entry partner): as the sequence (Q15369 whole entry partner) above
Chain of BCL-XL with VCB (Q13617 whole entry partner): as the sequence (Q13617 whole entry partner) above
Chain of BCL-2 (Homo sapiens, UniProt P10415+P40337) (P10415 1-211 limits assumed): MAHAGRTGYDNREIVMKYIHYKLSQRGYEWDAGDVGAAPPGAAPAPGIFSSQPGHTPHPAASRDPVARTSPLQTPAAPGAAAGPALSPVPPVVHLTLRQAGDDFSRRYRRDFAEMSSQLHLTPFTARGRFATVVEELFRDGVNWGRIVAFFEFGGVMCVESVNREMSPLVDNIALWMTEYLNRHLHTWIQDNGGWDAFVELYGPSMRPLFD
Chain of BCL-2 (Homo sapiens, UniProt P10415+P40337) (P40337 whole entry): as the sequence (P40337 whole entry) above
Chain of BCL-2 (Homo sapiens, UniProt P10415+P40337) (Q15369 whole entry partner): as the sequence (Q15369 whole entry partner) above
Chain of BCL-2 (Homo sapiens, UniProt P10415+P40337) (Q15370 whole entry partner): as the sequence (Q15370 whole entry partner) above
Chain of BCL-2 (Homo sapiens, UniProt P10415+P40337) (Q13617 whole entry partner): as the sequence (Q13617 whole entry partner) above
Chain of BCL-2 with VCB (P10415 1-211 limits assumed): as the sequence (P10415 1-211 limits assumed) above
Chain of BCL-2 with VCB (P40337 whole entry): as the sequence (P40337 whole entry) above
Chain of BCL-2 with VCB (Q15370 whole entry partner): as the sequence (Q15370 whole entry partner) above
Chain of BCL-2 with VCB (Q15369 whole entry partner): as the sequence (Q15369 whole entry partner) above
Chain of BCL-2 with VCB (Q13617 whole entry partner): as the sequence (Q13617 whole entry partner) above
Chain of BCL-2 (Homo sapiens, UniProt P10415) (P10415 whole entry): as the sequence (P10415 whole entry) above

SMILES | effect on BCL-2:Bim interaction (BCL-2:Bim interaction) | formation of ternary complexes with BCL-XL and VCB (BCL-XL with VCB) | formation of {BCL-2:compound:VCB} ternary complexes in live cells [4] | formation of ternary complexes with BCL-2 and VCB (BCL-2 with VCB) | BCL-XL degradation (in words) (BCL-XL [5]) | activity loss (IC50 change) after pre-treatment with VHL-032 (RS4;11 cells) | IC50 (RS4;11 cells) [nM] | further results
Cc1ncsc1-c1ccc([C@H](C)NC(=O)[C@@H]2C[C@@H](O)CN2C(=O)[C@@H](NC(=O)CCCCCCCCC(=O)NC[C@]2(C)CCC(c3ccc(Cl)cc3)=C(CN3CCN(c4ccc(C(=O)NS(=O)(=O)c5ccc(N[C@H](CCN6CCOCC6)CSc6ccccc6)c(S(=O)(=O)C(F)(F)F)c5)cc4)CC3)C2)C(C)(C)C)cc1 [PZ703b, N^1-(((R)-4’-Chloro-4-methyl-6-((4-(4-(((4-(((R)-4-morpholino-1-(phenylthio)butan-2-yl)amino)-3-((trifluoromethyl)sulfonyl)phenyl)sulfonyl)carbamoyl)phenyl)piperazin-1-yl)methyl)-2,3,4,5-tetrahydro-[1,1’-biphenyl]-4-yl)methyl)-N^10-((S)-1-((2S,4R)-4-hydroxy-2-(((S)-1-(4-(4-methylthiazol-5-yl)phenyl)ethyl)carbamoyl)pyrrolidin-1-yl)-3,3-dimethyl-1-oxobutan-2-yl)decanediamide] | can inhibit BCL-2:Bim interaction | can form stable ternary complexes | able to form | can form stable ternary complexes | rapid and durable BCL-XL degradation | – | – | killing of NCI-H211 cells (NCI-H211 cells): efficiently kill; killing of NCI-H146 cells (NCI-H146 cells): efficiently kill; induction of apoptosis in MOLT-4 cells (MOLT-4 cells [1]): potently induced apoptosis; BCL-XL degradation in HEK 293T cells (BCL-XL [2]): effectively induce BCL-XL degradation; BCL-2 degradation (in words) (BCL-2 [3]): did not observe significant BCL-2 degradation; MCL-1 decrease in HEK 293T cells (MCL-1): no MCL-1 decrease was observed; effect on BCL-XL protein levels in platelets (BCL-XL [6]): did not cause significant changes
Cc1ncsc1-c1ccc([C@H](C)NC(=O)[C@@H]2C[C@H](O)CN2C(=O)[C@@H](NC(=O)CCCCCCCCC(=O)NC[C@]2(C)CCC(c3ccc(Cl)cc3)=C(CN3CCN(c4ccc(C(=O)NS(=O)(=O)c5ccc(N[C@H](CCN6CCOCC6)CSc6ccccc6)c(S(=O)(=O)C(F)(F)F)c5)cc4)CC3)C2)C(C)(C)C)cc1 [PZ703b-NC] | minimal effect | – | could not | – | did not induce BCL-XL degradation | no significant IC50 value changes | – | –
Cc1ncsc1-c1ccc([C@H](C)NC(=O)[C@@H]2C[C@@H](O)CN2C(=O)[C@@H](NC(=O)CCCCCCCCC(=O)NCC2(C)CCC(c3ccc(Cl)cc3)=C(CN3CCN(c4ccc(C(=O)NS(=O)(=O)c5ccc(N[C@H](CCN6CCOCC6)CSc6ccccc6)c(S(=O)(=O)C(F)(F)F)c5)cc4)CC3)C2)C(C)(C)C)cc1 (stereo partly drawn) [PP5, N^1-((4’-Chloro-4-methyl-6-((4-(4-(((4-(((R)-4-morpholino-1-(phenylthio)butan-2-yl)amino)-3-((trifluoromethyl)sulfonyl)phenyl)sulfonyl)carbamoyl)phenyl)piperazin-1-yl)methyl)-2,3,4,5-tetrahydro-[1,1’-biphenyl]-4-yl)methyl)-N^10-((S)-1-((2S,4R)-4-hydroxy-2-(((S)-1-(4-(4-methylthiazol-5-yl)phenyl)ethyl)carbamoyl)pyrrolidin-1-yl)-3,3-dimethyl-1-oxobutan-2-yl)decanediamide] | – | – | able to form | – | – | – | – | –
Cc1ncsc1-c1ccc([C@H](C)NC(=O)[C@@H]2C[C@@H](O)CN2C(=O)[C@@H](NC(=O)CCCCCCCCC(=O)NC[C@@]2(C)CCC(c3ccc(Cl)cc3)=C(CN3CCN(c4ccc(C(=O)NS(=O)(=O)c5ccc(N[C@H](CCN6CCOCC6)CSc6ccccc6)c(S(=O)(=O)C(F)(F)F)c5)cc4)CC3)C2)C(C)(C)C)cc1 [PZ703a, N^1-(((S)-4’-Chloro-4-methyl-6-((4-(4-(((4-(((R)-4-morpholino-1-(phenylthio)butan-2-yl)amino)-3-((trifluoromethyl)sulfonyl)phenyl)sulfonyl)carbamoyl)phenyl)piperazin-1-yl)methyl)-2,3,4,5-tetrahydro-[1,1’-biphenyl]-4-yl)methyl)-N^10-((S)-1-((2S,4R)-4-hydroxy-2-(((S)-1-(4-(4-methylthiazol-5-yl)phenyl)ethyl)carbamoyl)pyrrolidin-1-yl)-3,3-dimethyl-1-oxobutan-2-yl)decanediamide] | – | can form stable ternary complexes | able to form | can form stable ternary complexes | – | 2.6 fold | – | –
Cc1ncsc1-c1ccc([C@H](C)NC(=O)[C@@H]2C[C@@H](O)CN2C(=O)[C@@H](NC(=O)CCCCCC(=O)NCC2(C)CCC(c3ccc(Cl)cc3)=C(CN3CCN(c4ccc(C(=O)NS(=O)(=O)c5ccc(N[C@H](CCN6CCOCC6)CSc6ccccc6)c(S(=O)(=O)C(F)(F)F)c5)cc4)CC3)C2)C(C)(C)C)cc1 (stereo partly drawn) [PP2, N^1-((4’-Chloro-4-methyl-6-((4-(4-(((4-(((R)-4-morpholino-1-(phenylthio)butan-2-yl)amino)-3-((trifluoromethyl)sulfonyl)phenyl)sulfonyl)carbamoyl)phenyl)piperazin-1-yl)methyl)-2,3,4,5-tetrahydro-[1,1’-biphenyl]-4-yl)methyl)-N^7-((S)-1-((2S,4R)-4-hydroxy-2-(((S)-1-(4-(4-methylthiazol-5-yl)phenyl)ethyl)carbamoyl)pyrrolidin-1-yl)-3,3-dimethyl-1-oxobutan-2-yl)heptanediamide] | – | – | – | – | – | – | 234 ± 21.6 | –
Cc1ncsc1-c1ccc([C@H](C)NC(=O)[C@@H]2C[C@@H](O)CN2C(=O)[C@@H](NC(=O)CCCCCC(=O)N2CCN(CC[C@H](CSc3ccccc3)Nc3ccc(S(=O)(=O)NC(=O)c4ccc(N5CCN(CC6=C(c7ccc(Cl)cc7)CCC(C)(C)C6)CC5)cc4)cc3S(=O)(=O)C(F)(F)F)CC2)C(C)(C)C)cc1 [DT2216] | minimal effect | – | could not | – | – | no significant IC50 value changes | 212 ± 27.4 | Kd (BCL-2 [7]; Kd BCL-2 w VHL, ternary binding, with GST-VCB): 1.46 ± 0.41 nM; Kd (BCL-2 [7]; Kd BCL-2 w/o VHL, binary binding, without VCB): 2.25 ± 0.33 nM; Kd (BCL-XL [8]; Kd BCL-XL w VHL, ternary binding, with GST-VCB): 2.18 ± 0.51 nM; Kd (BCL-XL [8]; Kd BCL-XL w/o VHL, binary binding, without VCB): 7.58 ± 0.62 nM; IC50 (MOLT-4 cells [9]): 75.3 ± 9.1 nM; fold more potent than warhead ABT-263 against MOLT-4 (MOLT-4 cells [10]): 4 fold; selectivity for MOLT-4 over human platelets (human platelets): ~ 200 fold
